Shown are actives, neighbours in structure and some others; about 1.2% of the full set was active somewhere.
HNF4A DNA FP – change in binding of human HNF4 alpha to DNA | P41235 | HNF4a-FITC DNA binding, fluorescence polarization, 1 h | activity change, % at 10 µM | 360,000 compounds, 0.3% hits | AID 1224865; in the data active means activity change above about 30%, passing the limit was not always enough
TPT1 inhibitor – inhibitors of Candida albicans tRNA 2'-phosphotransferase TPT1 | recombinant caTPT1, FP RNA substrate dephosphorylation | inhibition, % at 5 µM | 300,000 compounds, 0.81% hits | AID 1962;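 active means inhibition above the mean of all tested compounds plus 3 SD, set per screening campaign, cut at about 24% in these data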
CSN deneddyl inh – blocks human CSN-mediated cullin deneddylation; Q92905; Purified CSN, SCF-Nedd8-OG deneddylation, fluorescence polarization; inhibition, % at 12.5 µM; 360,000 compounds, 0.38% hits;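 active means pattern-corrected inhibition above about 35%, with an unprinted fluorescence ratio check between 0.5 and 1.5, limit read from the data, passing the limit was not always enough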
Target sequence (Q92905 whole entry, looked up, one chain of several): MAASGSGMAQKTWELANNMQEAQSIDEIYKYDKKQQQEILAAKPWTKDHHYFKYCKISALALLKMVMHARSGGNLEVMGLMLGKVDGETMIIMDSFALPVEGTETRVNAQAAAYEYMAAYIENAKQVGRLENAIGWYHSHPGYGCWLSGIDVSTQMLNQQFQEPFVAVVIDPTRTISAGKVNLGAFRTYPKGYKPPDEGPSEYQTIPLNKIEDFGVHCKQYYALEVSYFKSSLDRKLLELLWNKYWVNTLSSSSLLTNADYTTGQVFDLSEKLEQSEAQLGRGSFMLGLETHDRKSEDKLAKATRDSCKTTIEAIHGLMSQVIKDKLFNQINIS
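Detection – fluorescence polarization · System – HEK293T-derived human Csn5 enzyme · Controls – substrate-only high control, full reaction low control · Timing – 90 min, room temperature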
Rtt109 Vps75 – blocks Candida albicans Rtt109/Vps75 acetyltransferase activity. purified Rtt109/Vps75, ThioGlo CoA-SH fluorescence, 4 h. inhibition, % at 34.9 µM. 330,000 compounds, 0.16% hits. AID 540336;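 active means inhibition of at least 50% in every replicate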
Target sequence (Q5AAJ8 whole entry, looked up): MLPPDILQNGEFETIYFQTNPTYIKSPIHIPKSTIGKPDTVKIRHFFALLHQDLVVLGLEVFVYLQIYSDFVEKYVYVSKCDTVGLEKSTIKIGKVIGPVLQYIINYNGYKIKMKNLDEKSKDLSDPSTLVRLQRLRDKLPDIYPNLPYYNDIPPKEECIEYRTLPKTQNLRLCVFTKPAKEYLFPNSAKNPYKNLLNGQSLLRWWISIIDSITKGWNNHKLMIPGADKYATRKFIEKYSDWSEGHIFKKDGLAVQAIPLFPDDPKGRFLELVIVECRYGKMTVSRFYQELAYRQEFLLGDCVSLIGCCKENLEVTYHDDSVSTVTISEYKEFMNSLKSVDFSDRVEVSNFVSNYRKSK
Large screens that a line does not name were inactive.

C=CC#CC[N+]1(CC#Cc2ccccc2)CCOCC1	CSN deneddyl inh 166.3 (no result: TPT1 inhibitor)
O=C(c1cccn(Cc2ccc(Cl)c(Cl)c2)c1=O)N1CCOCC1	HNF4A DNA FP 70
O=C(OCC(=O)N1CCN(C(=O)c2ccco2)CC1)c1ccc(S(=O)(=O)N2CCCCC2)cc1	HNF4A DNA FP 50
CC1CCC2(CC1)NC(=S)N(C(C)(C)C)N2 (centres undefined)	none
N#C/C(=C\c1ccc([N+](=O)[O-])o1)c1nc2ccccc2[nH]1	TPT1 inhibitor 29 (no result: HNF4A DNA FP, CSN deneddyl inh, Rtt109 Vps75)
Cc1cc(-c2sccc2Br)nc(-n2cccc2)n1	none (no result: TPT1 inhibitor)
CCCC[n+]1c(C)sc2cc(OC)ccc21	Rtt109 Vps75 185
O=S1(=O)CC(N2CCC(Cc3ccccc3)CC2)CN1C1CCCC1 (centres undefined)	none (no result: TPT1 inhibitor, Rtt109 Vps75)
CC(Oc1ccc(Br)cc1)C(=O)Nc1cc(Cl)ccc1N1CCN(C)CC1 (centres undefined)	none
CCCc1nc2c(Cl)cc(C(F)(F)F)cn2c1Cc1ccc(OC)cc1C	none (no result: TPT1 inhibitor, Rtt109 Vps75)
C=C(C)CNC(=S)Nc1cccc2cnccc12	none
CCOC(=O)C1=C(C)NC(=O)NC1c1ccc(NC(C)=O)cc1 (centres undefined)	none
Cc1cc(C)cc(NC(=S)Nc2cccc3cnccc23)c1	CSN deneddyl inh 37 (no result: TPT1 inhibitor)
O=C(c1[nH]c(C(F)(F)F)nc1-c1ccccc1)N1CCCN(Cc2ccc(F)cc2)CC1	CSN deneddyl inh 76.2 (no result: TPT1 inhibitor, Rtt109 Vps75)
Cc1cc(-c2ccc(Br)s2)nc(-n2cccc2)n1	HNF4A DNA FP 50 (no result: TPT1 inhibitor)
CC[C@H](C)/C=C/C1=CC2=C(Cl)C(=O)[C@@]3(C)OC(=O)C(C(=O)[C@H](C)[C@@H](C)O)=C3C2=CO1	CSN deneddyl inh 49.0
CCCCC(CC)CNC(=O)c1[nH]c(C)c(C(C)=O)c1C (centres undefined)	none
O=C(NCc1cccc2[nH]ccc12)C1CCC(=O)N(CCc2ccc(Cl)cc2)C1 (centres undefined)	none
CN(CC(=O)Nc1ccc(F)cc1)C(=O)c1cc(-c2ccco2)nc2ccccc12	CSN deneddyl inh 53.0
N#CC1=C(N)Oc2cc(O)ccc2C1c1ccccc1 (centres undefined)	none
O=C(c1ccc(-c2ccccc2)cc1)N1CCN(c2ccc3c(c2)C2CC3CCN2C(=O)OCc2ccccc2)CC1 (centres undefined)	CSN deneddyl inh 112.6 (no result: TPT1 inhibitor, Rtt109 Vps75)
CC(NCc1cc(Br)ccc1OCC(=O)NCc1ccccc1)c1ccccc1 (centres undefined)	none
C=C[C@H]1[C@H](OC2OC(CO)C(O)C(O)C2O)OC=C(C(=O)OC)[C@H]1C[C@H]1CC(=O)C[C@H](CC(=O)CCc2ccc(O)cc2)O1 (some centres undefined)	none (no result: HNF4A DNA FP, CSN deneddyl inh, Rtt109 Vps75)
Cc1cc(NC(=O)Cc2cc(F)cc(F)c2)no1	none
Cc1nc2ccccc2n1CC(=O)NC1CCCC1	Rtt109 Vps75 51.3
N#CCCn1cc(/C=N/NC(N)=S)c(-c2ccccc2)n1	CSN deneddyl inh 107
CC1=C(C(=O)N2CCCCCC2)CC(CC(=O)NCCc2ccccn2)C(=O)N1Cc1ccc(C(C)(C)C)cc1 (centres undefined)	none (no result: TPT1 inhibitor, Rtt109 Vps75)
Oc1ccc(/C=N/Nc2ccnc3cc(Cl)ccc23)cc1O	Rtt109 Vps75 inconclusive
CCN(CCNC(=O)C1CCN(Cc2nc(-c3ccc(Cl)cc3)oc2C)CC1)c1ccccc1	HNF4A DNA FP 63.3
O=C(CSc1n[nH]c(-c2ccccc2Cl)n1)NC1CCCCC1	Rtt109 Vps75 51.0
CSCCC(NC(=O)c1ccco1)C(=O)N1CCN(C(c2ccccc2)c2ccccc2)CC1 (centres undefined)	none (no result: TPT1 inhibitor)
COc1ccc(/C=N/c2oc(C)c(C)c2C#N)c(OC)c1	none
O=C(COC(=O)C1=COCCO1)Nc1cc(Cl)c(Cl)cc1Cl	none (no result: TPT1 inhibitor)
O=C(O)c1ccc(N=Nc2c(O)[nH]c3ccc(Br)cc23)cc1	none
CCOC(=O)/C(C#N)=C/c1cc(C)n(-c2ccccc2)c1C	none
Cc1ccc(-n2c(O)c(/C=C3/C(c4ccccc4)=Nc4ccccc43)c(=O)[nH]c2=O)cc1	none
Clc1nnc2ccc(-c3ccccc3)nn12	CSN deneddyl inh 54
CCCCC1CC(CSc2ncn[nH]2)OC1=O (centres undefined)	none
CC(=O)Nc1sc2c(c1C(N)=O)CCN(Cc1ccccc1)C2	none
COc1ccc(-c2nc3cc(NC(=O)Cc4ccc(OC)c(OC)c4)ccc3o2)cc1	CSN deneddyl inh 42.7
COc1cc(C(c2nnnn2C(C)(C)C)N2CCN(c3nc4ccccc4s3)CC2)ccc1O (centres undefined)	Rtt109 Vps75 65.8
O=C(Nc1ccc(OCC(=O)N2CCOCC2)cc1)c1cncc(Br)c1	CSN deneddyl inh 80
CC1Cc2ccccc2N1C(=O)COC(=O)c1ccc(O)cc1 (centres undefined)	Rtt109 Vps75 52
N#Cc1c(-c2c(Cl)cccc2Cl)noc1/C=C/Nc1ccc(C(=O)O)cc1	none (no result: Rtt109 Vps75)
O=C(NCc1ccco1)c1ccc2[nH]c(=O)c(=O)[nH]c2c1	none
O=C(/C(=N/N=C/c1ccc(O)c(O)c1O)c1ccccc1)c1ccccc1	Rtt109 Vps75 78.1
CN(Cc1ccccc1)c1cc2c(c3c1ccn3C)C1CCC2O1 (centres undefined)	none (no result: TPT1 inhibitor, Rtt109 Vps75)
CCOC(=O)c1ccc(NS(=O)(=O)c2c(C)nc3sccn3c2=O)cc1	none
O=S1(=O)CCOC[C@H](c2ccccc2)N1Cc1cccc(Cl)c1	none
Nc1nc(COC(=O)CCC(=O)c2ccccc2)nc(Nc2ccccc2)n1	CSN deneddyl inh 106 (no result: TPT1 inhibitor)
CCCc1ccc(OCC(O)CN2CCN(c3ccccn3)CC2)cc1 (centres undefined)	none
Cc1c(Cl)cccc1NC(CC(=O)c1ccccc1)C(=O)O (centres undefined)	Rtt109 Vps75 70
CC(=O)N1CCC2(CC1)C(C#N)=C(N)OC1=C2C(=O)CC(C)(C)C1	none
C#CCOCCOCCOCCNc1nc(N2CCN(C(=O)CCCCCCCCCCNC(=O)Cn3cc(CCCCCN)nn3)CC2)nc(N2CCN(C(=O)CCCCCCCCCCNC(=O)[C@H]([C@@H](C)CC)n3cc(CCCCN=C(N)N)nn3)CC2)n1	CSN deneddyl inh 100.2, Rtt109 Vps75 inconclusive
O=C1NC[C@H](CC2CCCCC2)N(CCc2cccc3ccccc23)C1=O	CSN deneddyl inh 60 (no result: TPT1 inhibitor, Rtt109 Vps75)
CC(C)(C)NC(=O)C1(C)CCC(=O)N1C1CCN(Cc2ccccc2)CC1 (centres undefined)	CSN deneddyl inh 86 (no result: TPT1 inhibitor, Rtt109 Vps75)
C=CCNc1nc(-c2cccs2)c(CC(=O)O)s1	none
COc1cc2ccccc2cc1C(=O)Nc1ccc(Br)cn1	Rtt109 Vps75 59.2 (no result: TPT1 inhibitor)
O=C(CC(Nc1ccccc1Cl)C(=O)O)c1ccccc1 (centres undefined)	none
COC(=O)Cc1c(OC)ccn(CCc2c[nH]c3ccccc23)c1=O	none
CN1CCN(c2nc(-c3cccc([N+](=O)[O-])c3)nc3ccccc23)CC1	CSN deneddyl inh 44.0
CCCCNC(=O)c1cc(-c2ccccc2)sc1N	none (no result: TPT1 inhibitor, Rtt109 Vps75)
Fc1ccccc1NC(=S)NN(Cc1ccccc1)c1ccccc1	HNF4A DNA FP 38
CCOC(=O)N1CCN(C(=O)CSC2=NS(=O)(=O)c3ccccc3N2)CC1	none
CC12CCC(C(=O)N3CCC(Cc4ccccc4)CC3)(C(=O)C1=O)C2(C)C (centres undefined)	none
O=c1ccc2cc3c([nH]c4ccc(Br)cc43)oc-2c1O	Rtt109 Vps75 129
